Assay results taken from ChEMBL document CHEMBL3593224, “Design, synthesis and biological evaluation of a novel series of peripheral-selective noradrenaline reuptake inhibitor” (Bioorg Med Chem, 2015).
Calls of active or inactive are those of the source. The rule behind the calls is not given here.

Experiments:
[1] = test system: Rattus norvegicus; test: Increase in urethral resistance in rat assessed as increase in leak point pressure at 1 to 10 mg/kg, sc measured 30 mins post dose by Evans blue dye based assay; type: functional, organism-based; settings: Urethra
[2] = biological target: Sodium-dependent noradrenaline transporter (Homo sapiens, UniProt P23975); test: Inhibition of human NET expressed in CHOK1 cells incubated for 45 mins by [3H]-norepinephrine uptake assay; type: cell-based, CHO-K1
Sequence of Sodium-dependent noradrenaline transporter (P23975 whole entry): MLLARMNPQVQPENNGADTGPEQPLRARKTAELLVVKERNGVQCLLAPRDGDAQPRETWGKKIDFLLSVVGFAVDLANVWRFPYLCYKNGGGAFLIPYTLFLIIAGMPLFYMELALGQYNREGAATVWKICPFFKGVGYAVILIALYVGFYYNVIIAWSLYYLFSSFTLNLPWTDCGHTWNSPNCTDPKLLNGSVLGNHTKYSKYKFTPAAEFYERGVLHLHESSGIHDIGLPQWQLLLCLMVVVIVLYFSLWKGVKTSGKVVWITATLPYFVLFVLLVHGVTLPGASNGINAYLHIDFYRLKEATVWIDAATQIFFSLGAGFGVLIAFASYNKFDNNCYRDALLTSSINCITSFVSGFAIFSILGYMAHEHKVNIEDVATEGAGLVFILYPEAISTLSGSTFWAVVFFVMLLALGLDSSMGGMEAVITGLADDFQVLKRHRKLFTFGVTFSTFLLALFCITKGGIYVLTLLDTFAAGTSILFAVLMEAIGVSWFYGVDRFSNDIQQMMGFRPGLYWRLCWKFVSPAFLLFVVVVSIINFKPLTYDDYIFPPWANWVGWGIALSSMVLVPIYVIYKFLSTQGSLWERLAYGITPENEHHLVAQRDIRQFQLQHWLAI
Summary of the method: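 Human NET stably expressed in CHO cells (Ham/F12, 10% FBS), seeded 3 × 10^5 cells/mL, overnight culture. In HEPES-buffered salt/glucose buffer with 0.5% BSA, compound then [3H]-norepinephrine (diluted to 200 nM before addition) added; uptake 45 min, two PBS washes, scintillation counting. 10 µM desipramine taken as 100% inhibition; IC50 and 95% confidence interval from n=2.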

[3] = biological target: Sodium-dependent serotonin transporter (Homo sapiens, UniProt P31645); test: Inhibition of human SERT expressed in CHOK1 cells incubated for 20 mins by [3H]-5-hydroxytryptamine uptake assay; type: cell-based, CHO-K1
Sequence of Sodium-dependent serotonin transporter (P31645 whole entry): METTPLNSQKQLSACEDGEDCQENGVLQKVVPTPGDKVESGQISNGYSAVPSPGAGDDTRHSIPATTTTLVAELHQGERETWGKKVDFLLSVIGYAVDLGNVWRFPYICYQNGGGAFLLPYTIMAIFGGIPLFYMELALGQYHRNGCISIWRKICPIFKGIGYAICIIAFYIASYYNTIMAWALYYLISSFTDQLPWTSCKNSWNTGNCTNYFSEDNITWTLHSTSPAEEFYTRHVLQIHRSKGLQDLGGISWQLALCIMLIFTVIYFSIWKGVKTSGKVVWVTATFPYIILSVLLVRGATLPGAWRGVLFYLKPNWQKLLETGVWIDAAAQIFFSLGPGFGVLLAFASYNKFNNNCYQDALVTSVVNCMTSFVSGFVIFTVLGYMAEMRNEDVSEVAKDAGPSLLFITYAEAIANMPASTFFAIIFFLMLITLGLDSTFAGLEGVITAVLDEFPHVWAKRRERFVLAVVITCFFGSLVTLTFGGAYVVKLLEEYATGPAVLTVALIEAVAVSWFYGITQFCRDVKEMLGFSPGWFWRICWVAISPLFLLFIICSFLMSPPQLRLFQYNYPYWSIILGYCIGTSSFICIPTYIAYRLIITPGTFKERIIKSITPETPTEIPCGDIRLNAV
Summary of the method: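 CHO cells stably expressing human SERT, cultured in Ham/F12 plus 10% FBS, plated 3 × 10^5 cells/mL overnight. Buffer: 126 mM NaCl, 10 mM HEPES, glucose, 0.5% BSA; compound added at 10× then diluted, followed by [3H]-5-HT (200 nM stock). After 20 min, buffer removed, cells washed twice with PBS, radioactivity counted; IC50 and 95% CI from two experiments.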

[4] = biological target: Sodium-dependent dopamine transporter (Homo sapiens, UniProt Q01959); test: Inhibition of human DAT expressed in CHOK1 cells incubated for 60 mins by [3H]-dopamine uptake assay; type: cell-based, CHO-K1
Sequence of Sodium-dependent dopamine transporter (Q01959 whole entry): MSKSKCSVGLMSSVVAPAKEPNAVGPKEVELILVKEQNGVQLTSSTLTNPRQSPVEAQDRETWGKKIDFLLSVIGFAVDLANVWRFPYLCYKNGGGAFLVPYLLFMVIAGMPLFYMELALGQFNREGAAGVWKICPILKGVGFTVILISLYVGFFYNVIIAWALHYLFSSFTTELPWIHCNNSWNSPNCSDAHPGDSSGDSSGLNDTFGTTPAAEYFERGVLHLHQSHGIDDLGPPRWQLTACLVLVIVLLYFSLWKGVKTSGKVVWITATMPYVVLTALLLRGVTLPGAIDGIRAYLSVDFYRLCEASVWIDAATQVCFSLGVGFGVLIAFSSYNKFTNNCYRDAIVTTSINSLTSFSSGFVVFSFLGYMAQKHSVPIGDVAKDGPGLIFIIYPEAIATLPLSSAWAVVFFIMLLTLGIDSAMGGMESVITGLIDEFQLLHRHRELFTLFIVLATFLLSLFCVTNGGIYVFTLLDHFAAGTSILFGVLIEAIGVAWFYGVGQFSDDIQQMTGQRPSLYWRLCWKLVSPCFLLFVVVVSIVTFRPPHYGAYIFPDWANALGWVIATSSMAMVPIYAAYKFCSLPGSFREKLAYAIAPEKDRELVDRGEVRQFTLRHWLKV
Summary of the method: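 CHO cells stably expressing human DAT, grown in Ham/F12 with 10% FBS, seeded 3 × 10^5 cells/mL and cultured overnight. Compound added in buffer (NaCl, KCl, KH2PO4, MgSO4, 10 mM HEPES, CaCl2, glucose, 0.5% BSA), then [3H]-dopamine (200 nM stock, with 10 µM cold dopamine stock); 60 min uptake, PBS wash, scintillation count. 100 µM nomifensine as 100% inhibition; IC50 with 95% CI, n=2.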

[5] = organism: Homo sapiens; test: Selectivity index, ratio of IC50 for human SERT to IC50 for human NET
Summary of the method: (§1)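 Ratio of IC50s from two [3H]-uptake assays in CHO cells (SERT or human NET expressing), seeded overnight in HEPES-buffered saline with glucose and 0.5% BSA. Radioligand added from 200 nM dilutions. SERT: [3H]-5-hydroxytryptamine, 20 min. NET: [3H]-norepinephrine, 45 min. Washed, scintillation counted; IC50 with 95% CI, n=2.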

[6] = organism: Homo sapiens; test: Selectivity index, ratio of IC50 for human DAT to IC50 for human NET
Summary of the method: as §1, with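 “stably expressing human DAT” for “(SERT”, “NET,” for “human NET expressing),”, “DAT: [3H]-dopamine plus cold dopamine (10 µM dilution), 60” for “SERT: [3H]-5-hydroxytryptamine, 20”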

[7] = test system: Rattus norvegicus; test: In-vivo occupancy at NET in Sprague-Dawley rat brain cortex at 3 mg/kg, iv by [3H]-nisoxetine […] assay; type: functional
Summary of the method: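 Female Sprague-Dawley rats under urethane anaesthesia (i.p.) got compound i.v. The left cortex was removed 20 min later and homogenised in Tris-Cl pH 7.5/NaCl/KCl buffer. Membranes at 4 mg/mL protein were incubated 1 h at room temperature with [3H]-nisoxetine (25 nmol/L solution), with desipramine for nonspecific binding. Filtered on GF/B; occupancy taken against vehicle specific binding (100%).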

[8] = biological target: CYP2D6 (Homo sapiens, UniProt P10635); test: Inhibition of CYP2D6 (unknown origin) at 10 uM; type: ADME
Sequence of CYP2D6 (P10635 whole entry): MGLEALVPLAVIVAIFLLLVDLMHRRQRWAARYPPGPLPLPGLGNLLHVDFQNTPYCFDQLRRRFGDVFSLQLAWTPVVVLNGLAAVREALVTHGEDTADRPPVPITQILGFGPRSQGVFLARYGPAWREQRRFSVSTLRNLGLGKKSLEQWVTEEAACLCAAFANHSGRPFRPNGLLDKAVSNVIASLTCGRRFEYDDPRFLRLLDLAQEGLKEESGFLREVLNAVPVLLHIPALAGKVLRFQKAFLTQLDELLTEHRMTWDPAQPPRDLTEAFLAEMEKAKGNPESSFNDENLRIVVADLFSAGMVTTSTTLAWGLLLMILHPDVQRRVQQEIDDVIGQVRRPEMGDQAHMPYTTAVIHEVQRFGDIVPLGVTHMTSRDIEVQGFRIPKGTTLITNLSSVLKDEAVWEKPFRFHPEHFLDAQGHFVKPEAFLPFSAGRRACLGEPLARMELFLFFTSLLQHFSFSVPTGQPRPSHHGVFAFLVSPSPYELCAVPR

[9] = biological target: hERG (KCNH2) (Homo sapiens, UniProt Q12809); test: Inhibition of human ERG at 10 uM
Sequence of hERG (KCNH2) (Q12809 whole entry): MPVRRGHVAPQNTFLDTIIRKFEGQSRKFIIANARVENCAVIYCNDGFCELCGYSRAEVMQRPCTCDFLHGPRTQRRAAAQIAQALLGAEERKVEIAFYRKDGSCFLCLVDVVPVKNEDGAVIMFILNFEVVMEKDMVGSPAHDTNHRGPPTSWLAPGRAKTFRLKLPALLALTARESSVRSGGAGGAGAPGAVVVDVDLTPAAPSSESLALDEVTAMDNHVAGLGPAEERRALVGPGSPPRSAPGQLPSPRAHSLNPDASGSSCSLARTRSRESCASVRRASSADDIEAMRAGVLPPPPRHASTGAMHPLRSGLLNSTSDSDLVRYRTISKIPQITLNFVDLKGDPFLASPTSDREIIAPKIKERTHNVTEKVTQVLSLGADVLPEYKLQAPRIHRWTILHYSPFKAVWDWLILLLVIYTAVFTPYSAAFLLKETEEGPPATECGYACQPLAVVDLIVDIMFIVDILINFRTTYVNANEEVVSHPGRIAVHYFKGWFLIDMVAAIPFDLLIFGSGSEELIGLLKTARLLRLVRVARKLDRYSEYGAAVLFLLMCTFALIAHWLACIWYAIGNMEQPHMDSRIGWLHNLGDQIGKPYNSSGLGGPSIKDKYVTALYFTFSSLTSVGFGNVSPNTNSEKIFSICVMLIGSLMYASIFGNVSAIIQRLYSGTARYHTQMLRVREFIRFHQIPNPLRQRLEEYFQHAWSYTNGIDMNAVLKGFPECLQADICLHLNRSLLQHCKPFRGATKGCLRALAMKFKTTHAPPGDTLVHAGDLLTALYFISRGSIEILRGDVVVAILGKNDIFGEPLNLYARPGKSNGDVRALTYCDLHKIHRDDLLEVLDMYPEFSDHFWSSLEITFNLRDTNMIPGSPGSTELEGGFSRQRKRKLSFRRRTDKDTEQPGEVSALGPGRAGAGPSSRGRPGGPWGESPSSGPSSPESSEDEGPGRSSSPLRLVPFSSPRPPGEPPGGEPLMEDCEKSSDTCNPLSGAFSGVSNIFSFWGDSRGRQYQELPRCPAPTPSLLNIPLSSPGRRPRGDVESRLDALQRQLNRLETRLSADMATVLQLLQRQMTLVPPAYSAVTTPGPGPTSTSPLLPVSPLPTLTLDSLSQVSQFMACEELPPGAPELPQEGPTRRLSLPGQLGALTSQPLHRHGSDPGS

[10] = test system: Rattus norvegicus; test: Increase in urethral resistance in rat assessed as increase in leak point pressure at 0.3 to 3 mg/kg, iv measured 30 mins post dose by Evans blue dye based assay; type: functional, organism-based; settings: Urethra

SMILES | Activity [1] | IC50 [2] [nM] | IC50 [3] [nM] | IC50 [4] [nM] | Ratio IC50 [5] | Ratio IC50 [6] | Occ [7] [%] | inhibition at 10 µM [8] [%] | inhibition at 10 µM [9] [%] | Activity [10]
CCOc1ccccc1O[C@@H](c1ccccc1)[C@@H]1CNCCO1 | Active |  |  |  |  |  |  |  |  | 
CN(C)C(=O)[C@@H]1CNCCO[C@H]1c1ccc(Cl)c(Cl)c1.Cl |  | 0.77 | 350 | 70 | 460 | 91 | 68 |  |  | 
OC[C@H]1CNCCO[C@@H]1c1ccc(Cl)c(Cl)c1 |  | 5.8 | 36 | 1400 | 6.1 | 230 |  | 45 |  | 
CC(=O)NC[C@@H]1CNCCO[C@H]1c1ccc(Cl)c(C)c1 |  | 3.3 | 480 | > 1000 | 150 | > 300 |  |  |  | 
CC(=O)NCC[C@@H]1CNCCO[C@H]1c1ccc(Cl)c(Cl)c1 |  | 5.8 | 200 | > 1000 | 35 | > 170 |  |  |  | 
OC[C@@H]1CNCCO[C@@H]1c1ccc(Cl)c(Cl)c1 |  | 8.5 | 11 | > 1000 | 1.3 | > 120 |  | 58 |  | 
CC(=O)NC[C@@H]1CNCCO[C@H]1c1ccc(Cl)c(F)c1.Cl |  | 2.3 | > 1000 | > 1000 | > 440 | > 440 | -2.8 |  |  | 
OC[C@@]1(c2ccc(Cl)c(Cl)c2)CCNCCO1 |  | 5.6 | 200 | > 10000 | 35 | > 1800 |  | 23 |  | 
OC[C@H]1CNCCO[C@H]1c1ccc(Cl)c(Cl)c1 |  | 6 | 120 | > 1000 | 20 | > 170 |  | 47 |  | 
NC(=O)[C@@H]1CNCCO[C@H]1c1ccc(Cl)c(Cl)c1 |  | 52 | 780 | > 10000 | 15 | > 190 |  |  |  | 
CC(=O)NC[C@@H]1CNCCO[C@H]1c1ccc(F)c(Cl)c1.O=C(O)/C=C/C(=O)O |  | 13 | > 1000 | > 1000 | > 76 | > 76 | 1.7 |  |  | 
OC[C@]1(c2ccc(Cl)c(Cl)c2)CCNCCO1 |  | 700 | 330 | > 10000 | 0.47 | > 14 |  | 21 |  | 
CC(=O)NC[C@@H]1CNCCO[C@H]1c1ccc(Cl)c(Cl)c1.O=C(O)/C=C/C(=O)O |  | 0.33 | 150 | 1500 | 450 | 4400 | -14 |  | 15 | Dose-dependent effect
OCC1(c2ccc(Cl)c(Cl)c2)CCNCCO1 (racemic) |  | 17 | 200 | > 10000 | 12 | > 590 |  | 19 |  | 
CC(=O)NC[C@@H]1CNCCO[C@H]1c1ccc(C)c(Cl)c1 |  | 3.4 | 680 | > 1000 | 200 | > 300 |  |  |  | 
CNC(=O)[C@@H]1CNCCO[C@H]1c1ccc(Cl)c(Cl)c1 |  | 12 | > 1000 | > 1000 | > 83 | > 83 |  |  |  | 
OCC1(c2ccc(Cl)c(Cl)c2)CCCNCC1 (racemic) |  | 2.1 | 35 | > 1000 | 17 | > 480 |  | 44 |  | 
Cl.OC[C@@H]1CNCCO[C@H]1c1ccc(Cl)c(Cl)c1 |  | 2 | 97 | 3100 | 50 | 1800 | 68 | 34 |  | 
